# Measurements: ChEMBL document CHEMBL1158477, “Synthesis, in vivo evaluation, and molecular modeling studies of new pyrazolo[5,1-c][1,2,4]benzotriazine 5-oxide derivatives. Identification of a bifunctional hydrogen bond area related to the inverse agonism” (J Med Chem, 2009)
# Active and inactive are the calls of the source. The rule behind the calls is not given here.
# How the values were obtained:
# [1] = species on record: Bos taurus; test: Displacement of [3H]flumazenil from GABAA/Benzodiazepine receptor in bovine brain at 10 uM
# How it was run: (§1)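 Bovine brain membranes; displacement of specific [3H]flumazenil (Ro15-1788) binding. Percent inhibition measured at 10 μM; Ki determined only when inhibition at that concentration exceeded 80%. Ki given as mean ± SEM of five determinations.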
# [2] = Displacement of [3H]flumazenil from GABAA/Benzodiazepine receptor in bovine brain; set-up: species or system Bos taurus; how it was run: as §1
# [3] = test system: Mus musculus; test: Anxiolytic activity in CD1 albino mouse at 10 mg/kg, po after 30 mins by light/dark box test; format: functional, organism-based; set-up: dose 10 mg/kg
# How it was run: (§2)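 Male CD-1 mice (22-24 g) given test substance po in 1% CMC (10 mL/kg), tested 30 min later in a light/dark box. Transfers between compartments and time spent in the illuminated side were measured. Values are mean ± SEM of 15-20 mice; compared with controls.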
# [4] = test system: Mus musculus; test: Anxiolytic activity in CD1 albino mouse at 30 mg/kg, po after 30 mins by light/dark box test; format: functional, organism-based; set-up: dose 30 mg/kg; how it was run: as §2
# [5] = test system: Mus musculus; test: Anxiolytic activity in CD1 albino mouse at 30 mg/kg, po after 30 mins by light/dark box test in presence of flumazenil; format: functional, organism-based; set-up: dose 30 mg/kg
# How it was run: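 Light/dark box in male CD-1 mice. Test substance given po in 1% CMC 30 min before the test, with flumazenil 100 mg/kg ip (saline) co-treatment. Transfers between compartments and time in the lit side recorded. Mean ± SEM of 15-20 mice.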
# [6] = test system: Mus musculus; test: Effect on learning and memory process in CD1 albino mouse assessed as decrease in retention latency at 10 mg/kg, po after 24 hrs by passive avoidance test; format: functional, organism-based; set-up: dose 10 mg/kg
# How it was run: (§3)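 Step-through passive avoidance in a two-compartment box (lit and dark compartments joined by a guillotine door). Male CD-1 mice dosed po (1% CMC) 30 min before training; retention tested 24 h later. Training and retention latencies recorded; mean ± SEM of 15-20 mice versus controls.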
# [7] = test system: Mus musculus; test: Effect on ethanol-induced sleeping time in CD1 albino mouse assessed as increase in duration of loss of righting reflex at 10 mg/kg, po preincubated 30 mins before ethanol challenge; format: functional, organism-based; set-up: dose 10 mg/kg
# [8] = test system: Mus musculus; test: Effect on ethanol-induced sleeping time in CD1 albino mouse assessed as increase in duration of loss of righting reflex at 30 mg/kg, po preincubated 30 mins before ethanol challenge; format: functional, organism-based; set-up: dose 30 mg/kg
# [9] = test system: Mus musculus; test: Effect on motor coordination in CD1 albino mouse assessed as number of falls form rotarod at 3 mg/kg, po administered 60 mins before test measured for 30 seconds after 30 mins of drug infusion by rotarod test; format: functional
# How it was run: (§4)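 Rota-rod in male CD-1 mice with a pretest. Test substance given po in 1% CMC; falls from the rotating rod counted over 30 s, assessed 30 min after treatment.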
# [10] = test system: Mus musculus; test: Effect on motor coordination in CD1 albino mouse assessed as number of falls form rotarod at 10 mg/kg, po […] measured for 30 seconds after 30 mins of dosing by rotarod test; format: functional; how it was run: as §4
# [11] = test system: Mus musculus; test: Anticonvulsant activity against pentylenetetrazole-induced shock in CD1 albino mouse assessed as shock latency at 3 mg/kg, po preincubated for 30 mins before pentylenetetrazole challenge measured for 30 mins (RVb=253.1 +/- 13 seconds); format: functional
# [12] = test system: Mus musculus; test: Anticonvulsant activity against pentylenetetrazole-induced shock in CD1 albino mouse assessed as shock latency at 10 mg/kg, po preincubated for 30 mins before pentylenetetrazole challenge measured for 30 mins (RVb=253.1 +/- 13 seconds); format: functional
# [13] = test system: Mus musculus; test: Anticonvulsant activity against pentylenetetrazole-induced convulsions in CD1 albino mouse assessed as convulsion latency at 3 mg/kg, po preincubated for 30 mins before pentylenetetrazole challenge measured for 30 mins (RVb=599 +/- 37.6 seconds); format: functional
# [14] = test system: Mus musculus; test: Anticonvulsant activity against pentylenetetrazole-induced convulsions in CD1 albino mouse assessed as convulsion latency at 10 mg/kg, po preincubated for 30 mins before pentylenetetrazole challenge measured for 30 mins (RVb=599 +/- 37.6 seconds); format: functional
# [15] = test system: Mus musculus; test: Effect on spontaneous motility in CD1 albino mouse assessed as number of movement on plane board at 3 mg/kg, po after 30 mins by hole-board test; format: functional
# How it was run: (§5)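 Hole-board test in male CD-1 mice: animals placed singly on the board and allowed to explore panel and holes. Test run 30 min after po dosing in 1% CMC (10 mL/kg). Hole entries (curiosity) and plane movements (spontaneous motility) counted; 10 mice per group, compared with CMC controls.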
# [16] = test system: Mus musculus; test: Effect on spontaneous motility in CD1 albino mouse assessed as number of movement on plane board at 10 mg/kg, po after 30 mins by hole-board test; format: functional; how it was run: as §5
# [17] = test system: Mus musculus; test: Effect on explorative capacity in CD1 albino mouse assessed as curiosity-related number of head plugging activity on hole at 3 mg/kg, po after 30 mins by hole-board test; format: functional; how it was run: as §5
# [18] = test system: Mus musculus; test: Effect on explorative capacity in CD1 albino mouse assessed as curiosity-related number of head plugging activity on hole at 10 mg/kg, po after 30 mins by hole-board test; format: functional; how it was run: as §5
# [19] = test system: Mus musculus; test: Anxiolytic activity in CD1 albino mouse at 3 mg/kg, po after 30 mins by light/dark box test; format: functional, organism-based; set-up: dose 3 mg/kg; how it was run: as §2
# [20] = test system: Mus musculus; test: Effect on learning and memory process in CD1 albino mouse assessed as improvement in retention latency at 3 mg/kg, po after 24 hrs by passive avoidance test; format: functional, organism-based; set-up: dose 3 mg/kg; how it was run: as §3
# [21] = test system: Mus musculus; test: Effect on learning and memory process in CD1 albino mouse assessed as improvement in retention latency at 10 mg/kg, po after 24 hrs by passive avoidance test; format: functional, organism-based; set-up: dose 10 mg/kg; how it was run: as §3
# [22] = test system: Mus musculus; test: Effect on ethanol-induced sleeping time in CD1 albino mouse assessed as increase in duration of loss of righting reflex at 3 mg/kg, po preincubated 30 mins before ethanol challenge; format: functional, organism-based; set-up: dose 3 mg/kg
Compound,Activity [1] [%],Ki [2] [nM],other results
COc1ccc(COc2ccc3c(c2)n2ncc(I)c2n[n+]3[O-])cc1,> 80,4.5,–
"CC(Oc1ccc2c(c1)n1ncc(I)c1n[n+]2[O-])c1ccccc1 (single isomer, unassigned; (-))",> 80,–,Activity [3]: Active; Activity [4]: Active; Activity [5]: inactive; Activity [6]: Active; Activity [7]: inactive; Activity [8]: inactive
[O-][n+]1nc2c(I)cnn2c2cc(-c3ccccc3)ccc21,> 80,966,–
COc1ccccc1COC(=O)c1ccc2c(c1)n1ncc(C)c1n[n+]2[O-],> 80,2.3,–
CCOC(=O)c1cnn2c1n[n+]([O-])c1ccc(Oc3ccccc3)cc12,> 80,12,–
[O-][n+]1nc2c(I)cnn2c2cc(OC3CCCCC3)ccc21,> 80,188,–
[O-][n+]1nc2c(I)cnn2c2cc(CCc3ccccc3)ccc21,> 80,464,–
[O-][n+]1nc2c(I)cnn2c2cc(/C=C/c3ccccc3)ccc21,> 80,2000,–
CC(Oc1ccc2c(c1)n1ncc(I)c1n[n+]2[O-])c1ccccc1 (racemic) [listing 1 of 2 here],–,3.4,–
COc1ccccc1COC(=O)c1cnn2c1n[n+]([O-])c1ccc(Oc3ccccc3)cc12,> 80,1.75,–
[O-][n+]1nc2ccnn2c2cc(-c3ccccc3)ccc21,10,–,–
[O-][n+]1nc2ccnn2c2cc(OCc3ccccc3)ccc21,> 80,116,–
CC(Oc1ccc2c(c1)n1ncc(I)c1n[n+]2[O-])c1ccccc1 (racemic) [listing 2 of 2 here],> 80,–,–
O=C(OCc1cccs1)c1cnn2c1n[n+]([O-])c1ccc(C(F)(F)F)cc12,> 80,10,–
CCCCCCCCOc1ccc2c(c1)n1ncc(I)c1n[n+]2[O-],> 80,1620,–
CCOC(=O)c1cnn2c1n[n+]([O-])c1ccc(-c3ccccc3)cc12,40,–,–
[O-][n+]1nc2c(Br)cnn2c2cc(-c3ccccc3)ccc21,> 80,802,–
[O-][n+]1nc2c(I)cnn2c2cc(OCc3ccncc3)ccc21,> 80,1.3,Activity [9]: 1.4; Activity [10]: 2.3; Activity [11]: 183 s; Activity [12]: 299 s; Activity [13]: 565.8 s; Activity [14]: 610.9 s; Activity [15]: 93.9; Activity [16]: 85.1; Activity [17]: 35.5; Activity [18]: 36.9; Activity [19]: inactive; Activity [3]: inactive; Activity [20]: Active; Activity [21]: Active; Activity [7]: inactive; Activity [22]: inactive
[O-][n+]1nc2c(Cl)cnn2c2cc(Oc3ccccc3)ccc21,> 80,43,–
Ic1cnn2c1nnc1ccc(OCc3ccccc3)cc12,> 80,1,–
